Measured values as given in ChEMBL document CHEMBL2406980, “Non hemolytic short peptidomimetics as a new class of potent and broad-spectrum antimicrobial agents” (Bioorg Med Chem Lett, 2013).
≈ marks a conversion by molar mass, not a printed value. Calls of active or inactive are those of the source. The rule behind the calls is not given here. Where a SMILES comes first, the peptide text is derived from it.

Assays:
[1] = Hemolytic activity in human RBC after 1 hr; type: ADME, cell-based; conditions: erythrocyte
Method in brief: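 Human erythrocytes are exposed to peptide, and HC10 is taken as the peptide concentration producing 10% hemolysis. If no hemolysis is detected at the top concentration tested, twice that maximum is used for the therapeutic index.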

Staphylococcus aureus [2] = assay: Antibacterial activity against methicillin-resistant Staphylococcus aureus CCARM 3095 assessed as growth inhibition after 18 to 20 hrs by broth microdilution method; type: functional
Escherichia coli [3] = assay: Antibacterial activity against Escherichia coli KCTC 1682 assessed as growth inhibition at 50 ug/ml preincubated with trypsin for 1 hr followed by 18 to 20 hrs incubation in bacterial culture by broth microdilution method; type: functional, organism-based
Method in brief: (§1)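 Peptides are pretreated with trypsin, then residual antibacterial activity is measured by broth microdilution. Remaining intact peptide at each degradation time is followed separately by analytical RP-HPLC after trypsin treatment.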

Escherichia coli [4] = assay: Antibacterial activity against Escherichia coli KCTC 1682 assessed as growth inhibition after 18 to 20 hrs by broth microdilution method; type: functional
Method in brief: (§2)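 MIC by broth microdilution against a four-strain panel: E. coli and P. aeruginosa (Gram-negative), S. epidermidis and S. aureus (Gram-positive). Values are given in mass and molar units. Where no activity occurs at the top concentration, twice that maximum is used in the geometric-mean MIC calculation.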

Staphylococcus aureus [5] = assay: Antibacterial activity against Staphylococcus aureus KCTC 1621 assessed as growth inhibition at 50 ug/ml preincubated with trypsin for 1 hr followed by 18 to 20 hrs incubation in bacterial culture by broth microdilution method; type: functional, organism-based; method in brief: as §1
[6] = system: Staphylococcus epidermidis; assay: Antibacterial activity against Staphylococcus epidermidis KCTC 1917 assessed as growth inhibition after 18 to 20 hrs by broth microdilution method; type: functional; method in brief: as §2
Staphylococcus aureus [7] = assay: Antibacterial activity against Staphylococcus aureus KCTC 1621 assessed as growth inhibition after 18 to 20 hrs by broth microdilution method; type: functional; method in brief: as §2
Staphylococcus aureus [8] = assay: Antibacterial activity against methicillin-resistant Staphylococcus aureus CCARM 3090 assessed as growth inhibition after 18 to 20 hrs by broth microdilution method; type: functional
Pseudomonas aeruginosa = assay: Antibacterial activity against Pseudomonas aeruginosa KCTC 1637 assessed as growth inhibition after 18 to 20 hrs by broth microdilution method; type: functional; method in brief: as §2
Staphylococcus aureus [9] = assay: Antibacterial activity against methicillin-resistant Staphylococcus aureus CCARM 3089 assessed as growth inhibition after 18 to 20 hrs by broth microdilution method; type: functional
Escherichia coli [10] = assay: Antibacterial activity against Escherichia coli KCTC 1682 assessed as obvious disruption of cellular structure at 10 X MIC after 1 hr by transmission electron microscopic analysis; type: functional, organism-based
Method in brief: (§3)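 Peptide-treated E. coli and S. aureus are negatively stained and examined by transmission electron microscopy for cell rupture and release of internal material. Comparisons are made with untreated cells, with LL-37 as a positive lysis control.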

Staphylococcus aureus [11] = assay: Antibacterial activity against Staphylococcus aureus KCTC 1621 assessed as obvious disruption of cellular structure at 10 X MIC after 1 hr by transmission electron microscopic analysis; type: functional, organism-based; method in brief: as §3

Compound | HC10 [1] [µM] | MIC (Staphylococcus aureus [2]) [µM] | growth inhibition (GI) (Escherichia coli [3]) | MIC (Escherichia coli [4]) [µM] | growth inhibition (GI) (Staphylococcus aureus [5]) | MIC [6] [µM] | MIC (Staphylococcus aureus [7]) [µM] | MIC (Staphylococcus aureus [8]) [µM] | MIC (Pseudomonas aeruginosa) [µM] | MIC (Staphylococcus aureus [9]) [µM] | Activity (Escherichia coli [10]) | Activity (Staphylococcus aureus [11])
H-WRWRWR-NH2 [listing 1 of 2 here] | > 245.2 | – | – | – | – | – | – | – | – | – | – | –
N=C(N)NCCC[C@H](NC(=O)[C@@H](N)Cc1c[n+](CCCC2CCCCC2)cn1CCCC1CCCCC1)C(N)=O | > 457.6 | 14.3 | Active | > 114 | Active | 14.3 | 14.3 | 28.6 | 57.2 | 14.3 | – | –
H-WRWRWR-NH2 [listing 2 of 2 here] | – | – | – | 3.8 | – | 7.7 | 7.7 | – | 15.3 | – | – | –
CC[C@H](C)[C@H](NC(=O)CN)C(=O)NCC(=O)N[C@@H](C)C(=O)N[C@H](C(=O)N[C@@H](CC(C)C)C(=O)N[C@@H](CCCCN)C(=O)N[C@H](C(=O)N[C@@H](CC(C)C)C(=O)N[C@H](C(=O)N[C@H](C(=O)NCC(=O)N[C@@H](CC(C)C)C(=O)N1CCC[C@H]1C(=O)N[C@@H](C)C(=O)N[C@@H](CC(C)C)C(=O)N[C@H](C(=O)N[C@@H](CO)C(=O)N[C@@H](Cc1c[nH]c2ccccc12)C(=O)N[C@H](C(=O)N[C@@H](CCCCN)C(=O)N[C@@H](CCCNC(=N)N)C(=O)N[C@@H](CCCCN)C(=O)N[C@@H](CCCNC(=N)N)C(=O)N[C@@H](CCC(N)=O)C(=O)N[C@@H](CCC(N)=O)C(N)=O)[C@@H](C)CC)[C@@H](C)CC)[C@@H](C)O)[C@@H](C)O)C(C)C)C(C)C | – | – | inactive | – | inactive | – | – | – | – | – | – | –
N=C(N)NCCC[C@H](NC(=O)[C@H](CCCNC(=N)N)NC(=O)[C@@H](N)Cc1c[n+](CCCC2CCCCC2)cn1CCCC1CCCCC1)C(N)=O | > 357.7 | 5.6 | Active | 5.6 | Active | 2.8 | 2.8 | 5.6 | 11.2 | 5.6 | Active | Active
N=C(N)NCCC[C@H](NC(=O)[C@H](Cc1cncn1CCCC1CCCCC1)NC(=O)[C@@H](N)CCCNC(=N)N)C(N)=O | > 432.9 | 54.1 (≈ 32 µg/mL) | inactive | 108 (≈ 63.9 µg/mL) | inactive | 13.5 (≈ 7.98 µg/mL) | 13.5 (≈ 7.98 µg/mL) | > 54.1 | 108 (≈ 63.9 µg/mL) | 54.1 (≈ 32 µg/mL) | – | –
N=C(N)NCCC[C@H](NC(=O)[C@H](Cc1c[n+](CCCC2CCCCC2)cn1CCCC1CCCCC1)NC(=O)[C@@H](N)CCCNC(=N)N)C(N)=O | > 357.8 | 5.2 | Active | 5.6 | Active | 5.6 | 5.6 | 5.2 | 11.2 | 5.2 | Active | Active
CC[C@H](C)[C@H](NC(=O)[C@H](CCCCN)NC(=O)[C@H](CCC(=O)O)NC(=O)[C@H](CCCCN)NC(=O)[C@H](CO)NC(=O)[C@H](CCCCN)NC(=O)[C@H](CCCNC(=N)N)NC(=O)[C@H](Cc1ccccc1)NC(=O)[C@H](Cc1ccccc1)NC(=O)[C@H](CC(=O)O)NC(=O)CNC(=O)[C@H](CC(C)C)NC(=O)[C@@H](N)CC(C)C)C(=O)NCC(=O)N[C@@H](CCCCN)C(=O)N[C@@H](CCC(=O)O)C(=O)N[C@@H](Cc1ccccc1)C(=O)N[C@@H](CCCCN)C(=O)N[C@@H](CCCNC(=N)N)C(=O)N[C@H](C(=O)N[C@H](C(=O)N[C@@H](CCC(N)=O)C(=O)N[C@@H](CCCNC(=N)N)C(=O)N[C@H](C(=O)N[C@@H](CCCCN)C(=O)N[C@@H](CC(=O)O)C(=O)N[C@@H](Cc1ccccc1)C(=O)N[C@@H](CC(C)C)C(=O)N[C@@H](CCCNC(=N)N)C(=O)N[C@@H](CC(N)=O)C(=O)N[C@@H](CC(C)C)C(=O)N[C@H](C(=O)N1CCC[C@H]1C(=O)N[C@@H](CCCNC(=N)N)C(=O)N[C@H](C(=O)N[C@@H](CCC(=O)O)C(=O)N[C@@H](CO)C(=O)O)[C@@H](C)O)C(C)C)[C@@H](C)CC)C(C)C)[C@@H](C)CC [CATHELICIDIN] | 36.7 | > 7.1 | – | 7.1 (≈ 31.9 µg/mL) | – | 14.2 (≈ 63.8 µg/mL) | 3.6 (≈ 16.2 µg/mL) | > 7.1 | 7.1 (≈ 31.9 µg/mL) | > 7.1 | Active | Active
NC(=O)[C@H](CCCN=C(N)N)NC(=O)[C@H](Cc1c[nH]c2ccccc12)NC(=O)[C@@H](N)CCCN=C(N)N (H-Arg-Trp-Arg-NH2) | > 495.8 | – | – | > 124 | – | > 124 | > 124 | – | > 124 | – | – | –
NC(=O)[C@H](CCCN=C(N)N)NC(=O)[C@H](Cc1c[nH]c2ccccc12)NC(=O)[C@H](CCCN=C(N)N)NC(=O)[C@@H](N)Cc1c[nH]c2ccccc12 (H-WRWR-NH2) | – | – | – | 45.6 (≈ 32 µg/mL) | – | 11.4 (≈ 8 µg/mL) | 45.6 (≈ 32 µg/mL) | – | 45.6 (≈ 32 µg/mL) | – | – | –
N=C(N)NCCC[C@H](NC(=O)[C@H](Cc1c[nH]c2ccccc12)NC(=O)[C@H](CCCNC(=N)N)NC(=O)[C@@H](N)Cc1c[nH]c2ccccc12)C(N)=O (H-WRWR-NH2) | > 364.5 | – | – | – | – | – | – | – | – | – | – | –
N=C(N)NCCC[C@H](NC(=O)[C@@H](N)CCCNC(=N)N)C(=O)N[C@@H](Cc1c[n+](CCCC2CCCCC2)cn1CCCC1CCCCC1)C(N)=O | > 358 | 5.6 | Active | 5.6 | Active | 5.6 | 5.6 | 11.2 | 11.2 | 5.6 | – | –
